# Assay results published in ChEMBL document CHEMBL1124743, “Development of a novel series of (2-quinolinylmethoxy)phenyl-containing compounds as high-affinity leukotriene receptor antagonists. 1. Initial structure-activity relationships” (J Med Chem, 1990).
# pKi: −log10 of the molar value. Activity calls are given as the source filed them. The calls are words filed in the database; no cut-off is given here.
# Tests used:
# [1] = molecular target: T1, Cysteinyl leukotriene receptor 1 (Cavia porcellus) (UniProt Q2NNR5); assay: Binding affinity at 10 uM against Cysteinyl leukotriene D4 receptor from guinea pig lung by [3H]LTD4 (0.2 nM) displacement.
# T1 sequence (whole entry): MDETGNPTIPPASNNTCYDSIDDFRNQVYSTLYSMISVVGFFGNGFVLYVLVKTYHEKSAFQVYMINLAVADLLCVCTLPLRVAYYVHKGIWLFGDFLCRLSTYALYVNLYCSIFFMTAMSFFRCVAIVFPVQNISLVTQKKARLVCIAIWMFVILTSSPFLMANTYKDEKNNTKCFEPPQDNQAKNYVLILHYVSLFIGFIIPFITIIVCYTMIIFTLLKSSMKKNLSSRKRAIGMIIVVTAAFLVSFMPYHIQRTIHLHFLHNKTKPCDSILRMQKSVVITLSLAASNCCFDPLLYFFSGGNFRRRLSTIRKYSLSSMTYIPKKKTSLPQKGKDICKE
# Procedure, shortened: (§1)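 Membranes from guinea pig lung were incubated with 0.2 nM [3H]LTD4. Ki was derived from an IC50 read graphically, using at least four compound concentrations run in duplicate. Single-concentration values are % inhibition of specific binding at the stated concentration. Results are mean ± SEM with N separate experiments.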
# Cavia porcellus [2] = species: Cavia porcellus; assay: Ability to inhibit the spasmogenic activity of LTD4 in guinea pig parenchymal strips at 10 uM; type: functional
# [3] = system: Cysteinyl leukotriene receptor (Cavia porcellus); assay: inhibition of the spasmogenic activity of LTD4 in guinea pig parenchymal strips at 10 uM.
# [4] = molecular target: T2, Cysteinyl leukotriene receptor 1 (Cavia porcellus, UniProt Q2NNR5); assay: Compound was evaluated for inhibition against binding of [3H]LTD4 to Cysteinyl leukotriene D4 receptor; procedure, shortened: as §1
# T2 sequence (Q2NNR5 whole entry): T1 sequence (whole entry)
# [5] = molecular target: T2, Cysteinyl leukotriene receptor 1; assay: Binding affinity against Cysteinyl leukotriene D4 receptor from guinea pig lung was determined using [3H]LTD4 (0.2 nM); procedure, shortened: as §1
# Cavia porcellus [6] = species: Cavia porcellus; assay: Compound was evaluated for its effect on PGF2-alpha induced contractions of guinea pig peripheral lung strips; No significant effect up to 50 uM; type: functional
# Cavia porcellus [7] = species: Cavia porcellus; assay: Compound was evaluated for its effect on histamine induced contractions of guinea pig peripheral lung strips; No significant effect up to 50 uM; type: functional
# Cavia porcellus [8] = species: Cavia porcellus; assay: Compound was evaluated for its effect on methacholine induced contractions of guinea pig peripheral lung strips; No significant effect up to 50 uM; type: functional
# Cavia porcellus [9] = species: Cavia porcellus; assay: Oral activity expressed as effective dose in LTD4-induced wheal assay in guinea pig; type: functional
# Procedure, shortened: (§2)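 Guinea pigs received compound orally 60 min before intradermal LTD4 challenge, and wheal formation was scored. ED50 came from linear regression over at least three doses, with at least five animals per point. Other values are % inhibition at the indicated mg/kg dose.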
# Cavia porcellus [10] = species: Cavia porcellus; assay: Oral activity expressed as effective dose in leukotriene mediated anaphylaxis assay in guinea pig; type: functional
# Procedure, shortened: (§3)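 Immunized guinea pigs were pretreated with pyrilamine, propranolol and indomethacin, given compound orally, then challenged with aerosolized ovalbumin. Mortality was the end point. ED50 was determined graphically from at least three doses with at least six animals per dose. Other values are % inhibition at the indicated mg/kg dose.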
# Cavia porcellus [11] = assay: Effective dose to antagonize antigen induced bronchoconstrictive response (intraduodenal administration); type: functional
# Procedure, shortened: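 Actively sensitized guinea pigs were pretreated with indomethacin, pyrilamine and propranolol, then given compound intraduodenally and challenged with iv ovalbumin. Inhibition of bronchoconstriction was measured. ED50 is reported with 95% CI.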
# Cavia porcellus [12] = assay: Effective dose to antagonize bronchoconstrictive response of LTD4 at 0.8 ug/kg (i.v.); type: functional; settings: Lung, iv
# Cavia porcellus [13] = species: Cavia porcellus; assay: Compound was evaluated for its effect on LTC4 induced contractions of guinea pig peripheral lung strips; type: functional
# Procedure, shortened: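 Guinea pig lung parenchymal strips were suspended in a tissue bath and contracted with 0.2 nM LTC4. IC50 was determined graphically from at least four concentrations. Results are mean ± SEM with N separate experiments, or % inhibition at the stated concentration.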
# Cavia porcellus [14] = species: Cavia porcellus; assay: Compound was evaluated for its effect on LTD4 induced contractions of guinea pig peripheral lung strips; type: functional
# Cavia porcellus [15] = species: Cavia porcellus; assay: Compound was evaluated for its effect on LTE4 induced contractions of guinea pig peripheral lung strips; type: functional
# Cavia porcellus [16] = species: Cavia porcellus; assay: Half life was determined; settings: guinea pig
# [17] = molecular target: Cysteinyl leukotriene receptor (Cavia porcellus); assay: Inhibition of the spasmogenic activity of LTD4 in guinea pig parenchymal strips.
# [18] = system: Arachidonate 5-lipoxygenase (Cavia porcellus); assay: Percent inhibition against 5-lipoxygenase from guinea pig polymorphonuclear […]; settings: concentration not given here
# [19] = molecular target: T1, Cysteinyl leukotriene receptor 1 (Cavia porcellus); assay: Binding affinity against Cysteinyl leukotriene D4 receptor from guinea pig lung was determined using [3H]LTD4 (0.2 nM) at compound concentration of 1 uM; procedure, shortened: as §1
# Cavia porcellus [20] = species: Cavia porcellus; assay: Oral activity expressed as percent inhibition in leukotriene mediated anaphylaxis assay in guinea pig at 60 uM; type: functional; settings: in the assay text read “60 mg/kg” for “60 uM”; procedure, shortened: as §3
# Cavia porcellus [21] = assay: Oral activity expressed as percent inhibition in LTD4-induced wheal assay in guinea pig at 18 mg/kg
# Cavia porcellus [22] = species: Cavia porcellus; assay: Oral activity expressed as percent inhibition in LTD4-induced wheal assay in guinea pig at 10 uM; type: functional; settings: in the assay text read “at 10 mg/kg” for “at 10 uM”; procedure, shortened: as §2
# Cavia porcellus [23] = species: Cavia porcellus; assay: Oral activity expressed as percent inhibition in LTD4-induced wheal assay in guinea pig at 9 uM; type: functional; settings: in the assay text read “at 9 mg/kg” for “at 9 uM”; procedure, shortened: as §2
# Cavia porcellus [24] = species: Cavia porcellus; assay: Oral activity expressed as percent inhibition in leukotriene mediated anaphylaxis assay in guinea pig at 30 uM; type: functional; settings: in the assay text read “30 mg/kg” for “30 uM”; procedure, shortened: as §3
# Cavia porcellus [25] = species: Cavia porcellus; assay: Ability to inhibit the spasmogenic activity of LTC4 in guinea pig parenchymal strips at 1 uM
Structure (SMILES),inhibition [1] [%],inhibition [3] [%],pKi [5],IC50 [17] [nM],other results
c1cc(OCCCc2nnn[nH]2)cc(OCc2cc3ccccc3cn2)c1,45,,,,inhibition at 10 µM (Cavia porcellus [2]): 68%
c1ccc2sc(COc3ccc(OCCCc4nnn[nH]4)cc3)cc2c1,9,36,,,
c1cc(OCCCc2nnn[nH]2)cc(OCc2ccc3ccccc3n2)c1,,,7.38,79,pKi [4]: 7.38; Activity (Cavia porcellus [6]): inactive; Activity (Cavia porcellus [7]): inactive; Activity (Cavia porcellus [8]): inactive; ED50 (Cavia porcellus [9]): 6.9 mg/kg; ED50 (Cavia porcellus [10]): 16 mg/kg; ED50 (Cavia porcellus [11]): 2.5 mg/kg; ED50 (Cavia porcellus [12]): 1.1 mg/kg; Kb (Cavia porcellus [13]): ~90 nM; Kb (Cavia porcellus [14]): ~90 nM; Kb (Cavia porcellus [15]): ~90 nM; half-life (Cavia porcellus [16]): ~4 h; inhibition [18]: 9%
c1ccc(COc2cccc(OCCCc3nnn[nH]3)c2)nc1,10,18,,,
O=C(Nc1ccc(OCCCc2nnn[nH]2)cc1)c1ccc2ccccc2n1,25,4,,,
O=C(NCc1ccc2ccccc2n1)c1ccc(OCCCc2nnn[nH]2)cc1,18,-3,,,
c1ccc2c(COc3ccc(OCCCc4nnn[nH]4)cc3)nccc2c1,,,,,inhibition [19]: 7%
c1ccc(OCc2ccc3ccccc3n2)c(OCCCc2nnn[nH]2)c1,,,5.48,,
c1ccc2nc(COc3ccc(OCCCc4nnn[nH]4)cc3)ncc2c1,,75,6.30,,
c1cc(OCCCc2nnn[nH]2)cc(OCc2ccc3ccccc3c2)c1,0,12,,,
c1ccc2c(c1)CCC(COc1ccc(OCCCc3nnn[nH]3)cc1)N2 (stereo not given),,22,,,
c1ccc(COc2cccc(OCCCc3nnn[nH]3)c2)cc1,12,9,,,
c1cc(OCCCCc2nnn[nH]2)cc(OCc2ccc3ccccc3n2)c1,,,7.12,120,Inhibition (Cavia porcellus [10]): 64%
c1ccc(-c2ccc(COc3cccc(OCCCc4nnn[nH]4)c3)nc2)cc1,58,22,,,
c1ccc2nc(COc3ccc(OCCCc4nnn[nH]4)cc3)ccc2c1,,,7.16,250,ED50 (Cavia porcellus [9]): 7 mg/kg; ED50 (Cavia porcellus [10]): 50 mg/kg; half-life (Cavia porcellus [16]): ~4 h
c1ccc(OCc2ccc3ccccc3n2)cc1,,,6.00,,
c1cc(OCc2ccc3ccccc3n2)cc(OCc2nn[nH]n2)c1,,,7.07,140,Inhibition (Cavia porcellus [20]): 67%; Inhibition (Cavia porcellus [21]): 18%
c1ccc2nc(COc3ccc(CCCCc4nnn[nH]4)cc3)ccc2c1,,,,,Inhibition (Cavia porcellus [22]): 35%
O=C(O)c1ccc(COc2ccc(OCCCc3nnn[nH]3)cc2)nc1,30,22,,,
CCc1ccc(OCc2ccc3ccccc3n2)cc1OCCCc1nnn[nH]1,,,6.62,250,
Cc1cc(OCc2ccc3ccccc3n2)ccc1OCCCc1nnn[nH]1,,,6.77,,

Structure (SMILES),inhibition [1] [%],inhibition [3] [%],pKi [5],IC50 [17] [nM],other results
CCCCCC(O)c1cccc(OCc2ccc3ccccc3n2)c1 (stereo not given) [REV-5901],,,5.82,,
O=C(O)CCCOc1cccc(OCc2ccc3ccccc3n2)c1,,,,,ED50 (Cavia porcellus [9]): 7.2 mg/kg; ED50 (Cavia porcellus [10]): 20 mg/kg
O=C(Nc1ccc2ccccc2n1)c1ccc(OCCCc2nnn[nH]2)cc1,33,43,,,
c1cc(OCc2ccc3ccccc3n2)cc(-c2nn[nH]n2)c1,,,6.94,200,ED50 (Cavia porcellus [10]): 145 mg/kg
c1ccc2nc(COc3ccc(SCCCc4nnn[nH]4)cc3)ccc2c1,,,7.51,25,Inhibition (Cavia porcellus [22]): 23%
c1ccc2nc(COCc3ccc(OCCCc4nnn[nH]4)cc3)ccc2c1,,,5.92,,
c1ccc(COc2ccc(OCCCc3nnn[nH]3)cc2OCc2ccc3ccccc3n2)cc1,57,44,,,
c1ccc(Oc2cccc(COc3cccc(OCCCc4nnn[nH]4)c3)n2)cc1,48,9,,,
CCOC(=O)c1ccc(COc2ccc(OCCCc3nnn[nH]3)cc2)nc1,35,41,,,
O=C(O)CCCOc1ccc(OCc2ccc3ccccc3n2)cc1,,,5.92,800,
O=C(CCCOc1ccc(OCc2ccc3ccccc3n2)cc1)NS(=O)(=O)c1ccccc1,,,7.51,19,Inhibition (Cavia porcellus [23]): 24%; Inhibition (Cavia porcellus [20]): 64%
c1ccc2nc(CSc3ccc(OCCCc4nnn[nH]4)cc3)ccc2c1,,,6.27,,
c1ccc2nc(COc3ccc(CCc4nnn[nH]4)cc3)ccc2c1,,,6.80,280,
c1ccc(-c2cccc(COc3ccc(OCCCc4nnn[nH]4)cc3)n2)cc1,48,50,,,
CCOC(=O)CCCOc1ccc(OCc2ccc3ccccc3n2)cc1,,,6.30,2000,
c1ccc2sc(COc3ccc(OCCCc4nnn[nH]4)cc3)nc2c1,,59,6.62,,
CCOC(=O)CCCOc1cccc(OCc2ccc3ccccc3n2)c1,,,6.80,600,ED50 (Cavia porcellus [9]): 15 mg/kg; Inhibition (Cavia porcellus [24]): 83%
c1ccc2[nH]c(COc3ccc(OCCCc4nnn[nH]4)cc3)nc2c1,28,42,,,
c1cc(OCCCc2nnn[nH]2)cc(OCc2cnc3ccccc3c2)c1,15,-10,,,
Cc1cc(OCCCc2nnn[nH]2)cc(OCc2ccc3ccccc3n2)c1,,,6.19,,inhibition at 1 µM (Cavia porcellus [25]): 20%
c1ccc2nc(COc3ccc(Cc4nnn[nH]4)cc3)ccc2c1,,,6.56,1000,
